Source: PubChem (Sanford-Burnham Center for Chemical Genomics)
HKDC1 inhibitor = HKDC1 (human) hexokinase inhibition. Q2TB90. recombinant HKDC1, G6PDH/diaphorase resazurin coupled fluorescence. inhibition, % at 20 µM. hit rate 0.16% among 340,000;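 active = inhibition above about 35% when tested at 20 µM, limit read from the data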
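Test system: recombinant HKDC1 (HK5) hexokinase enzyme, produced in-house; Amount: enzyme 5 µg/mL final; Buffer or medium: Tris pH 8.0 buffer with MgCl2, Tween-20, BSA, BME; Reagent: glucose and ATP substrates; Doses: 20 µM test compound, 1% DMSO; Incubation: 90 min reaction incubation at room temperature, dark; Detection: resorufin fluorescence at 613 nm.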
APOBEC3A inh = human APOBEC3A DNA deaminase inhibition; recombinant A3A, FAM/TAMRA ssDNA deamination fluorescence; P31941; hit rate 0.41% among 330,000; inhibition, % at 20 µM; AID 493011;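 active = at least 40% inhibition at 20 µM here, with at most 30% in a related deaminase screen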
Target sequence (P31941 whole entry, looked up): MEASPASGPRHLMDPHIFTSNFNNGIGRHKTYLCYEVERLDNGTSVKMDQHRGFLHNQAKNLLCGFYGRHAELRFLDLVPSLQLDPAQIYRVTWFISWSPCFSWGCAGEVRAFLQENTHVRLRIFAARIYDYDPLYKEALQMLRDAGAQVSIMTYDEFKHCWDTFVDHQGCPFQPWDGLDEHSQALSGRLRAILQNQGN
hiPSC survival = enhancers of human iPSC single-cell survival. hiPSC single-cell survival, ATPlite luminescence; 100% = ROCK inhibitor wells, 0% = DMSO. survival enhancement, % at 20 µM. hit rate 0.044% among 360,000. AID 602274; in the data active = survival enhancement above about 18%;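 also: cells exposed to compounds for 16 hours before the ATP read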
A3G deaminase = blocks human APOBEC3G single-stranded DNA deamination; Q9HC16; recombinant A3G, ssDNA deamination FAM/TAMRA fluorescence; inhibition, % at 20 µM; hit rate 0.28% among 330,000;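 active = inhibition of at least 40% at 20 µM, with no more than 30% in the related APOBEC3A deaminase screen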
Target sequence (Q9HC16 whole entry, looked up): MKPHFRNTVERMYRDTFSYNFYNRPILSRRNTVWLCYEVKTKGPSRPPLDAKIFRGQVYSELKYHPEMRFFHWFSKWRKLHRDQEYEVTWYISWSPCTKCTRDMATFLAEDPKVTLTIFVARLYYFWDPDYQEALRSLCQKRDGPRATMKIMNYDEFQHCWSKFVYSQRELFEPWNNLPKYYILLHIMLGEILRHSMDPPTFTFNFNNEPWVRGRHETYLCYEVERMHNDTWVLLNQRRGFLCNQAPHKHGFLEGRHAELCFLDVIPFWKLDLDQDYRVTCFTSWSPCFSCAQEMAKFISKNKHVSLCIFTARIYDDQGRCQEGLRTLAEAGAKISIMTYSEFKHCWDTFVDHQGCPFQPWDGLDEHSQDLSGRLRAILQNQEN
PfG6PD inh = PfG6PD (Plasmodium falciparum) enzyme inhibition; PfGluPho enzyme, NADPH resazurin-diaphorase fluorescence; hit rate 0.78% among 350,000; inhibition, % at 20 µM;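 active = inhibition reaching at least a set limit at 20 µM in the primary screen, cut at about 59% in these data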
HKDC1 act conf2 = confirmation of human HKDC1 activators. shares compounds with HKDC1 inhibitor. recombinant HKDC1, G6PDH/diaphorase resazurin fluorescence; hits give low values. inhibition, % at 20 µM. hit rate 14% among 740. AID 504708;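 active = inhibition at or below a set negative limit, negative inhibition meaning the enzyme was activated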
PfGluPho conf = confirmation of Plasmodium falciparum G6PD inhibitors; shares compounds with PfG6PD inh; recombinant PfGluPho, NADPH-diaphorase-resazurin fluorescence; inhibition, % at 20 µM; hit rate 34% among 2,400; AID 504753;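 active = inhibition of at least 50% at 20 µM in any single replicate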
Diaphorase 10uM = inhibits diaphorase or oxidizes, flagging false PfG6PD hits; AID 504862; diaphorase-coupled resazurin reduction, fluorescence, NADPH 10 uM; inhibition, % at 20 µM; shares compounds with PfG6PD inh; hit rate 39% among 820;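 active = average inhibition reaching 50% or more with the compound at 20 µM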;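 also: resorufin red fluorescence formed as diaphorase reduces resazurin using NADPH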
Diaphorase 30uM = diaphorase inhibition or oxidation at 30 uM NADPH. AID 504863. Diaphorase/resazurin coupled assay, resorufin fluorescence. hit rate 29% among 820. inhibition, % at 20 µM. shares compounds with PfG6PD inh;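 active = inhibition averaging 50% or more, tested at 20 µM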
Of the large screens only hits and unclear results are named; the others gave an inactive call (follow-up assays come after a bar, where shown). In the library only some 1.4% were active in any assay of this set; here they are far more common.

COc1ncnc2c1oc1nc(C(C)C)c3c(c12)CC(C)(C)OC3	HKDC1 inhibitor 53.1, PfG6PD inh 62.0 | HKDC1 act conf2 inactive | PfGluPho conf inactive
COc1ccc(C(=O)Nc2c(N)nc(SCC(=O)NCC3CCCO3)[nH]c2=O)cc1 (stereo not drawn)	none
Cc1ccc2nc(-c3ccc(O)c(O)c3)cn2c1	none
Cc1ccc(Cl)cc1NC1=C/C(=N\S(=O)(=O)c2cccs2)c2ccccc2C1=O	HKDC1 inhibitor 36.0, PfG6PD inh 95.1 | HKDC1 act conf2 inactive | PfGluPho conf 57.9 | Diaphorase 10uM inactive | Diaphorase 30uM inactive
NC1=C(Br)C(=O)c2ncccc2C1=O	HKDC1 inhibitor 38, PfG6PD inh 108 (no result: APOBEC3A inh, A3G deaminase) | HKDC1 act conf2 inactive | PfGluPho conf 86 | Diaphorase 10uM 78 | Diaphorase 30uM 74
CCOC(=O)C1=C(C)OC(N)=C(C#N)C1c1ccsc1 (stereo not drawn)	none
Cc1oc2c(c1C(=O)c1ccccc1)C(=O)C(=O)c1ccccc1-2	HKDC1 inhibitor 42.2, PfG6PD inh 108.0 | HKDC1 act conf2 inactive | PfGluPho conf 101.2 | Diaphorase 10uM 90.0 | Diaphorase 30uM 91.0
OCC1(Cc2ccccc2)CCN(C2CCN(c3ccc(F)c(F)c3)CC2)CC1	none
CCn1cc(CCCC(=O)NCc2cccc(OC)c2)c2ccccc21	none
Cc1cc(C)c(S(=O)(=O)Nc2cc(SCC(=O)O)c(O)c3ccccc23)cc1C	HKDC1 inhibitor 54.1, PfG6PD inh 106.5 (no result: APOBEC3A inh, hiPSC survival, A3G deaminase) | HKDC1 act conf2 inactive | PfGluPho conf 98.4 | Diaphorase 10uM 52.0 | Diaphorase 30uM inactive
CCCCn1c(N)c(N(CC(C)C)C(=O)C2CCN(S(=O)(=O)c3ccc(C)cc3)CC2)c(=O)[nH]c1=O	none
COc1ccc(N2C(=O)CSC2c2ccc(F)cc2)cc1 (stereo not drawn)	none
CC(C)c1nc2oc3c(NCc4ccccn4)ncnc3c2c2c1COC(C)(C)C2	HKDC1 inhibitor 35.3, PfG6PD inh 65.3 | HKDC1 act conf2 inactive | PfGluPho conf inactive
CC(NC(=O)c1ccccc1Cl)C(=O)NCc1cccs1 (stereo not drawn)	none
CCC(C)C(N)C1=NC(C(=O)N[C@@H](CC(C)C)C(=O)N[C@H](CCC(=O)[O-])C(=O)N[C@H](C(=O)N[C@H]2CCCCNC(=O)[C@H](CC(N)=O)NC(=O)[C@@H](CC(=O)[O-])NC(=O)[C@H](Cc3cnc[nH]3)NC(=O)[C@@H](Cc3ccccc3)NC(=O)[C@H]([C@@H](C)CC)NC(=O)[C@@H](CCCN)NC2=O)[C@@H](C)CC)CS1.[Zn+2] (stereo partly drawn)	HKDC1 inhibitor 92, PfG6PD inh 64 (no result: APOBEC3A inh, A3G deaminase) | HKDC1 act conf2 inactive | PfGluPho conf inactive
Cc1ccc(S(=O)(=O)N(C(=O)c2ccncc2)c2ccc(OC(=O)c3ccncc3)c3ccccc23)cc1	PfG6PD inh 74 | HKDC1 act conf2 inactive | PfGluPho conf 56 | Diaphorase 10uM inactive | Diaphorase 30uM inactive
Cc1cc(NC(=O)c2coc(=O)c(Br)c2)ccc1C(C)C	none
O=C1C(=O)c2c(C(=O)c3ccccc3)coc2-c2ccccc21	HKDC1 inhibitor 50.8, PfG6PD inh 116.7 | HKDC1 act conf2 inactive | PfGluPho conf 106.6 | Diaphorase 10uM 94.2 | Diaphorase 30uM 99.6
CCc1ccc(S(=O)(=O)/N=C2\C=C(Nc3cccc(C(=O)O)c3)C(=O)c3ccccc32)cc1	HKDC1 inhibitor 52.7, PfG6PD inh 61.3 | HKDC1 act conf2 inactive | PfGluPho conf inactive
Nn1cnnc1N/N=C/c1ccc(Cl)cc1Cl	none
CC1=NOC(=O)/C1=C\c1ccc(-c2ccc(Cl)cc2Cl)o1	HKDC1 inhibitor 53.7, PfG6PD inh 69.9 | HKDC1 act conf2 inactive | PfGluPho conf inactive
O=[N+]([O-])c1ccc(N/N=C/c2ccc(O)c(O)c2O)c(S(=O)(=O)N2CCOCC2)c1	HKDC1 inhibitor 38.2, PfG6PD inh 66.5 | HKDC1 act conf2 inactive | PfGluPho conf 61.9 | Diaphorase 10uM inactive | Diaphorase 30uM inactive
CCOc1c(Br)cc(C(N)=O)cc1OC	none
CCN1CCN(c2ccc(NC(=O)c3ccccc3F)cc2Cl)CC1	none
CCN(CC)c1ccc(C(=C2C=CC(=[N+](CC)CC)C=C2)c2ccc(N(CC)CC)cc2)cc1	HKDC1 inhibitor 53.7, PfG6PD inh 92.0 (no result: APOBEC3A inh, A3G deaminase) | HKDC1 act conf2 inactive | PfGluPho conf 85.2 | Diaphorase 10uM inactive | Diaphorase 30uM inactive
O=C(Cc1ccccc1)NCC(=O)N1CCN(c2ccccc2)CC1	none
COc1ccc(N=C2C(=S)N(c3ccc(OC)cc3)C(=NS(=O)(=O)c3ccccc3)N2c2ccccc2)cc1	PfG6PD inh 84 (no result: APOBEC3A inh, A3G deaminase) | HKDC1 act conf2 inactive | PfGluPho conf 68 | Diaphorase 10uM inactive | Diaphorase 30uM inactive
COC(=O)NC(=S)Nc1ccc(Oc2ccc(Cl)cc2)c(Cl)c1	none
COc1ccc(C(=O)c2coc3ccc(OC(C)=O)cc23)cc1	none
O=C1C(Nc2ccc(O)cc2)=C/C(=N/S(=O)(=O)c2cccs2)c2ccccc21	HKDC1 inhibitor 59.8, PfG6PD inh 114.3 (no result: APOBEC3A inh, A3G deaminase) | HKDC1 act conf2 inactive | PfGluPho conf 60.2 | Diaphorase 10uM 66.9 | Diaphorase 30uM 64.9
Cc1cc(C)c(S(=O)(=O)/N=C2/C=C(SCC(=O)O)C(=O)c3ccccc32)cc1C	HKDC1 inhibitor 51, PfG6PD inh 106 | HKDC1 act conf2 inactive | PfGluPho conf 95 | Diaphorase 10uM inactive | Diaphorase 30uM inactive
CC1=CC(C)(C)N2C(=O)C3(NCCc4c3[nH]c3ccccc43)c3cccc1c32 (stereo not drawn)	none
COCCN1C(=O)N[C@@H](c2ccc(Br)cc2)C(C(=O)OC)=C1C	none (no result: HKDC1 inhibitor, hiPSC survival, PfG6PD inh)
Cc1cc(C)n(CC(O)COCc2ccccc2)n1 (stereo not drawn)	none
NC(=O)c1ccsc1NC(=O)COC(=O)CNC(=O)c1ccc(Cl)cc1	none
Cc1ccc(NC2=C/C(=N\S(=O)(=O)c3cccs3)c3ccccc3C2=O)c(C)c1	HKDC1 inhibitor 40.1, PfG6PD inh 102.1 | HKDC1 act conf2 inactive | PfGluPho conf 58.3 | Diaphorase 10uM 59.9 | Diaphorase 30uM 56.5
Fc1ccc(-c2nc3n(n2)Cc2ccccc2-3)cc1	none
CCN(CC)CCNc1cc(C)nc2c1C(=O)C(=O)C=C2N1CCCCC1	HKDC1 inhibitor 45, PfG6PD inh 75 | HKDC1 act conf2 inactive | PfGluPho conf inactive
CCOc1ccc2nc3cc(NCc4ccc(OC)cc4)ccc3c(N)c2c1	HKDC1 inhibitor 36, PfG6PD inh 67 | HKDC1 act conf2 inactive | PfGluPho conf inactive
Cc1cc(C)nc(/N=c2/ssnc2Cl)c1	PfG6PD inh 98 | HKDC1 act conf2 -84 | PfGluPho conf inactive
